Source: PubChem BioAssay
INS promoter act – activators of insulin promoter-driven GFP, primary screen, imaging, TRM-6 cells, eGFP reporter, cell count | plate-scaled: unstimulated 0, stimulated control 100 | activation, % at 2 µM | hit rate 0.81% among 130,000 | AID 1296, 2008;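 active means activation at 2 µM above a set limit, confirmed on inspection of the cell images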;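 further: share of cells whose green reporter signal exceeds an intensity cutoff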
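Test system: human fetal islet-derived TRM-6 cells with tamoxifen-inducible insulin promoter–eGFP reporter; schedule: overnight tamoxifen, then two-day compound incubation at 37 °C; measured by: high-content imaging of fixed cells with Hoechst nuclear stain; evaluation: percent cells above green-intensity threshold, converted to percent activation versus plate controls; control set: stimulated and unstimulated wells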
Numbers stand for hits; – = inactive. Many of the other results were omitted from the sample, so hits are more common in it than they were.

SMILES | INS promoter act
COc1cccc(NC(=O)C2C3C=CC4(O3)C2C(=O)N(C2CC2)C4C(=O)NC2CCCCC2C)c1 (configuration not stated) | 810
Cc1ccccc1NC(=O)C1CCN(S(=O)(=O)c2cccs2)CC1 | –
O=C(c1cccn2c(=O)c3cc(Cl)ccc3nc12)N1CCN(Cc2ccc3c(c2)OCO3)CC1 | –
COc1ccc(OC)c2[nH]c(=O)c(CCNC(=O)C3CCCCC3)cc12 | –
CNC(=S)Nc1cc(OC)ccc1OC | –
Cc1cc(C)n(C(=O)CNC(=O)C2COc3ccccc3O2)n1 (configuration not stated) | –
O=C(Nn1c(C2CCC2)nc2ccccc2c1=O)c1cccs1 | –
CCOC(=O)Nc1sc(C)c(C)c1C(=O)OCC | –
O=S(=O)(NCC1CCCO1)c1cccc(S(=O)(=O)N2CCCC2)c1 (configuration not stated) | –
CCOCCCn1c(=S)[nH]c2cc(C(=O)N3CCC(C(N)=O)(N4CCCCC4)CC3)ccc2c1=O | –
COc1cccc(/C=N/NC(=O)CN2CC(c3ccccc3)CC2=O)c1O (configuration not stated) | –
CCOc1cc(-c2noc(CCC(=O)Nc3cccnc3)n2)ccc1OC | –
CCOC(=O)c1c(NC(=O)CSc2nnc(CNC(=O)c3ccco3)n2C)sc2c1CCC2 | –
CCN(CC(=O)NC(=O)NC1CCCCC1)Cc1nc2ccccc2c(=O)[nH]1 | –
O=C(CNC(=O)c1cccs1)NCCN1CCC(Cc2ccccc2)CC1 | –
N#C/C(=C/c1ccc(N2CCCCC2)o1)C(=O)Nc1ccc2ccccc2c1 | –
CCN(C(=O)c1cn(C)c(=O)c2cc(OC)c(OC)cc12)c1ccccc1C | –
N#CC(=C1CCCC1)c1nc(-c2ccccc2)cs1 | –
COCc1nnc(N)s1 | –
CC(=O)Nc1nc(-c2ccccc2)nc(C)c1C(C)=O | –
COc1ccc(-c2nn(C)c(=O)c3ccccc23)cc1NC(=O)Cn1nc(-c2ccccc2)c2ccccc2c1=O | –
COC(=O)c1ccccc1NC(=O)C1CCN(C(=O)c2cc(OC)c(OC)c(OC)c2)CC1 | –
CCOC(=O)C1CN(S(=O)(=O)c2ccc(C)cc2)CCN1S(=O)(=O)c1ccc(C)cc1 (configuration not stated) | –
O=C(CCNC(=O)c1ccco1)Nc1ccc(N2CCOCC2)cc1 | –
CCN1CCCC1CN(Cc1cc2ccc(C)cc2[nH]c1=O)C(=S)Nc1ccc(F)cc1 (configuration not stated) | –
SMILES | INS promoter act
O=C(N/N=C\c1ccc(-c2ccc([N+](=O)[O-])cc2)o1)c1ccc2c(c1)OCO2 | –
COC(=O)COc1ccc(S(=O)(=O)Nc2ccc3c(c2)OCO3)cc1Cl | –
O=C(CC1CC2CCC1C2)OCC(=O)c1c[nH]c2ccccc12 (configuration not stated) | –
CC1=C(C(=O)Nc2ccc(F)cc2)C(c2ccc(C)o2)C2=C(CC(C)(C)CC2=O)N1 (configuration not stated) | –
CS(=O)(=O)N(CC(=O)Nc1ccccc1C(=O)N1CCOCC1)c1ccccc1 | –
Cn1c(=O)c(NC2CCCCC2)c2c3c(cccc31)C(=O)c1ccccc1-2 | 566.7
CN(C)CCCNC(=S)NCCNc1nc2cc3c(cc2cc1C#N)OCO3 | –
Nc1nnc(Cc2ccc(Cl)cc2Cl)s1 | 97
CN1/C(=C\C(=O)Nc2ccc(Br)cc2)C(C)(C)c2ccccc21 | –
O=C(Nc1cccc2c1C(=O)NC2=O)c1ccc(N2C(=O)CCC2=O)cc1 | –
Cc1ccc2cc(CN(Cc3ccco3)C(=S)NCC3CCCO3)c(=O)[nH]c2c1C (configuration not stated) | –
C=CCn1c(CCNC(=O)c2cccs2)nnc1SCC(=O)Nc1cccc(C(C)=O)c1 | –
CN(C)S(=O)(=O)c1ccc(C(=O)Nc2nc(-c3cc4ccccc4o3)cs2)cc1 | –
CNC(=O)c1nnsc1S(=O)(=O)c1ccc(Cl)cc1 | 754.5
CCn1c(SCC(=O)Nc2cc(C)on2)nnc1-c1cccs1 | –
O=C(CO/N=C/c1cccc([N+](=O)[O-])c1)NC1CCCCCC1 | 450
COc1ccc(NC(=O)CC(C)c2ccccc2)c([N+](=O)[O-])c1 (configuration not stated) | 443
COc1ccc(NC(=O)COC(=O)c2ncc(Cl)c(Cl)c2Cl)c(OC)c1 | –
COc1ccc(-c2cc(C(F)(F)F)nc(SCC(=O)NCc3cccs3)n2)cc1OC | –
COc1cc([N+](=O)[O-])ccc1NC(=O)CCCOc1cccc(C)c1 | –
Fc1ccc(C2c3[nH]c4ccccc4c3CCN2Cc2cccn2-c2ncccn2)cc1 (configuration not stated) | –
COc1ccc(OCC(=O)N/N=C(/C)Cc2ccccc2)cc1 | –
CCCCN1C(=O)C(O)(CC(=O)c2c(C)coc2C)c2ccccc21 (configuration not stated) | –
CCOC(=O)CS(=O)(=O)c1ccccc1 | –
CC(C)(C)OC(=O)N[C@@H](Cc1c[nH]c2ccccc12)c1nnc(SCC(N)=O)o1 | –
SMILES | INS promoter act
Cc1cc(Nc2ccccc2)n(C(=O)c2ccccc2)n1 | –
Cc1ccc(-c2nc(NCc3ccco3)n(S(C)(=O)=O)n2)cc1 | –
Cc1noc(C)c1CSc1ccc2ccccc2n1 | 105
CC(=O)Nc1nc(CCN2C(=O)c3ccccc3C2=O)cs1 | –
O=C(C1CCCO1)N1CCN(S(=O)(=O)c2cccc3nsnc23)CC1 (configuration not stated) | –
Cc1ccc(C(=O)CC(=O)c2cccc(F)c2)c(O)c1 | –
Cc1cccc(N2C(S)=C(C#N)C(=O)NC23CCCCC3)c1 | –
Cc1ccnc(NC(=O)C2CCN(S(=O)(=O)c3cccc4nsnc34)CC2)c1 | 125.0
CCOC(=O)C(C)Sc1ncnc2nc[nH]c12 (configuration not stated) | 513
Cc1ccc(S(=O)(=O)CC(C)N2CCN(C3CCCCC3)CC2)cc1 (configuration not stated) | –
O=C(CC1CCCCC1)N1CCCC(c2nc(-c3ccc(S(=O)(=O)N4CCCC4)cc3)no2)C1 (configuration not stated) | –
COc1ccc(CN2C(=O)c3ccccc3C(/C=N\OCc3ccc(C)cc3)C2=O)cc1 (configuration not stated) | –
Cc1onc(-c2ccccc2)c1C(=O)N1CCN(C)CC1 | 100
CCN(c1ccc(N=Cc2c(O)n(Cc3ccc(OC)cc3)c(=O)c3ccccc23)cc1)C(C)C | 471
O=[N+]([O-])/C=C/c1cn(Cc2ccc(Cl)cc2)c2ccccc12 | –
CCC(=O)Nc1ccnc(-c2cccnc2)n1 | –
O=C(C1CC1)N(CCN(Cc1ccccc1)C(=O)C1CC1)Cc1ccccc1 | 250.0
Cc1ccc(S(=O)(=O)NNC(=O)c2sc3nc(C)cc(C)c3c2-n2cccc2)cc1 | –
CCCCCCCCC(=O)NNC(=O)c1c(O)c2ccccc2n(CCC)c1=O | –
Clc1ccc(-c2noc(CCCOc3ccccc3)n2)cc1 | –
Cc1ccc(CNC(=O)C2CCN(S(=O)(=O)N3CCC4(CC3)OCCO4)CC2)cc1 | –
CC1CN(C(=S)NC(=O)C2CCCCC2)CC(C)O1 (configuration not stated) | –
CCC(=O)N(c1ccc(F)cc1)C1C=CS(=O)(=O)C1 (configuration not stated) | –
COc1ccc(CCNC2CC(=O)N(N(C)C)C2=O)cc1OC (configuration not stated) | –
CCOC(=O)CC(N)c1ccc2c(c1)OCO2 (configuration not stated) | –
Cc1noc(C)c1CCC(=O)N1CCCC(CCC(=O)NCc2ccccc2F)C1 (configuration not stated) | –
CCS(=O)(=O)Nc1ccc(C2=NN(S(C)(=O)=O)C(c3cccs3)C2)cc1 (configuration not stated) | –
N#C/C(=C\Nc1ccccc1SC(F)(F)F)c1nc(-c2ccccc2)cs1 | –
O=C(COC(=O)CCOc1ccccc1)Nc1ncc(Cl)cc1Cl | –
